# Assay outcomes (PubChem)
# An excerpt weighted towards active compounds, which were near 4% of everything screened.
# FAK inh: FAK kinase inhibitors, primary screen, biochemical; Focal adhesion kinase 1 (Homo sapiens), Q05397; biochemical FAK kinase activity assay; inhibition, %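 (tested at 7 µM)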; 97,000 compounds, 0.84% hits; AID 727, 2007; in the data active means inhibition above about 19%;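 further: 0% = DMSO and 100% = reference compound high control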
# ERa coact inh: ERα–SRC-1 coactivator interaction inhibitors, primary screen, biochemical, TR-FRET, ERα LBD, estradiol-bound; Estrogen receptor (Homo sapiens), P03372; TR-FRET ER-alpha LBD / SRC-1 peptide; inhibition, % at 25.6 µM; 86,000 compounds, 1.7% hits; in the data active means inhibition above about 50%;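 further: 0% = receptor plus peptide control and 100% = peptide only without receptor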
# Target sequence (P03372 whole entry, looked up, the tested form may be a part): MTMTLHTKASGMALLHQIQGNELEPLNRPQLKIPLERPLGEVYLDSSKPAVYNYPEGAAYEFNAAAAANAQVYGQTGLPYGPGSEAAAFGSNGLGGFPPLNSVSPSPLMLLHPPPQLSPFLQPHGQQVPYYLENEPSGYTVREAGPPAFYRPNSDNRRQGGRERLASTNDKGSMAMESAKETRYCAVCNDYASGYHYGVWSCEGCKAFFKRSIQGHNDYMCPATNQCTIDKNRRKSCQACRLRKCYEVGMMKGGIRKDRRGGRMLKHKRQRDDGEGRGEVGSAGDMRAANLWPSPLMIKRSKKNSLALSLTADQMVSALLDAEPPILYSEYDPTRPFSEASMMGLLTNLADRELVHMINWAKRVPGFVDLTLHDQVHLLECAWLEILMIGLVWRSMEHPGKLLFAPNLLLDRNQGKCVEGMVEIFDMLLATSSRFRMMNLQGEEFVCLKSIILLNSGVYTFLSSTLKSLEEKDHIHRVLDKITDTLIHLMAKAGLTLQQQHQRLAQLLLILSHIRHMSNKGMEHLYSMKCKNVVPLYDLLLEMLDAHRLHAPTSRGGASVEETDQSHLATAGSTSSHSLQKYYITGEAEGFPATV
# ERb coact inh: inhibitors of ERβ-SRC1 coactivator interaction, primary screen, biochemical, TR-FRET, ERβ LBD, SRC-1 peptide. Estrogen receptor beta (Homo sapiens), Q92731. TR-FRET ER-beta LBD / SRC1-Cy5 peptide binding; receptor agonist-loaded with 1 µM estradiol. inhibition, % at 25.6 µM. 86,000 compounds, 1.3% hits. AID 633, 2007;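 active means compounds whose percent inhibition of the receptor-coactivator binding signal exceeds about 50% in the single-dose screen, limit read from the data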;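 further: 0% = receptor plus peptide wells without compound and 100% = peptide-only wells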
# Smad3 FoxH1 inh: Smad3/FoxH1 peptide binding inhibitors, primary screen, biochemical, TR-FRET; inhibition, % at 25 µM; 88,000 compounds, 0.29% hits; Mothers against decapentaplegic homolog 3 (Homo sapiens), P84022; AID 630, 2007; TR-FRET Smad3/Dy647-FoxH1 peptide binding, europium anti-His;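 active means compounds that reduce the energy-transfer binding signal between the protein and its labelled peptide by more than half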;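 further: 0% = Smad3 plus labelled peptide maximal FRET and 100% = peptide-only background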
# ERa SRC1 pot: enhancers of ERα–SRC-1 coactivator binding, primary screen, biochemical, TR-FRET, ERα LBD, low estradiol; Estrogen receptor (Homo sapiens), P03372; coactivator binding (% of control), % at 25.6 µM; 86,000 compounds, 1.3% hits; TR-FRET ERalpha-LBD/SRC-Cy5 coactivator binding, 2 h; 100 = basal binding, no effect; in the data active means activity above about 200%;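 further: binding measured in presence of low estradiol as agonist stimulus; 0% = peptide alone without receptor and 100% = receptor with peptide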
# Rev-RRE block: HIV-1 Rev-RRE binding inhibitors, primary screen, biochemical, FRET, protein-RNA interaction | Rev peptide-RRE RNA binding | inhibition, % at 8 µM | 97,000 compounds, 0.79% hits | AID 704, 2007;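 active means inhibition above the screen-wide mean plus 3 SD, cut at about 35% in these data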;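 further: 0% = median DMSO wells and 100% = median Neomycin B control wells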
# Target sequence (P05866 whole entry, looked up): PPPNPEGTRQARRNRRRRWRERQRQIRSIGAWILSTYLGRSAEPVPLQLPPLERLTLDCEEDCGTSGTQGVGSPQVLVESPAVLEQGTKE
#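 Test system – labelled RRE RNA duplex and labelled Rev peptide · Signal – fluorescein-to-Cy5 FRET, 480 nm excitation · Evaluation – % inhibition of FRET ratio versus controls · Benchmarks – DMSO low control, neomycin B high control · Incubation – 5 min RNA-compound premix plus 15 min binding step, 25 °C · Medium – HEPES pH 7.5 salt buffer with EDTA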
# * marks the source's active call; other numbers are inactive results; . = no result given; [ ] = another dose, or the depositor's remark.
SMILES,FAK inh,ERa coact inh,ERb coact inh,Smad3 FoxH1 inh,ERa SRC1 pot,Rev-RRE block
O=C(O)c1ccc(SSc2ccc(C(=O)O)cn2)nc1,.,.,.,1,.,.
CCC(=O)Nc1cc(C)c(NC(=O)CCc2ccccc2)cn1,2,-6,3,-1,123,38*
N[C@@](CCc1ccccc1)(C(=O)O)c1ccccc1,.,.,.,3,.,.
N#CC(CC(=O)O)=C(c1ccccc1)c1ccccc1,.,.,.,-4,.,.
COc1cc2c(cc1OC)CN(C(C)C(=O)Nc1ccc(NC(C)=O)cc1)CC2 (stereo not given),-1,.,.,.,.,9
CCN1CCN(c2ccc(NC(=O)c3cccc4ncccc34)cc2)CC1,12,50*[fluorescence artefact?],63*[fluorescence artefact?],6,25,6
Cc1ccc(C(=O)N/C(=C\c2ccco2)C(=O)NCCCn2ccnc2)cc1C,-1,.,.,.,.,3
c1cncc(-c2cccnc2)c1,-1,24,14,-11,93,4
CC(C)NC[C@@H](O)c1ccc(O)c2ncccc12,.,.,.,19,.,.
CCN(CC)c1ccc(C=N/C(C#N)=C(\N)C#N)cc1,5,-4,19,0,115,53*
CCOC(=O)C(C(C)=O)c1c(Br)c(O)c(O)c2c(C(=O)c3ccc(C)cc3)coc12 (stereo not given),4,43,72*[fluorescence artefact?],-4,54,3
N#CC(c1nc2ccccc2nc1N1CCCC1)S(=O)(=O)c1cccs1 (stereo not given),6,30,43,5,41,42*
COc1ccc2[nH]c3nc(SCc4nnc(-c5ccc(C)cc5)o4)nnc3c2c1,17,81*,64*[fluorescence artefact?],6,197,4
CCOC(=O)c1ccc(NC(=O)CCOc2ccccc2)cc1,-1,-1,-3,-1,659*[fluorescence artefact?],6
Cc1ccc(-c2nnc3sc(-c4ccc5c(c4)OCCO5)nn23)cc1,6,15,16,27,303*,5
COc1ccc(C(=O)NC(NC(=S)Nc2ccc(S(N)(=O)=O)cc2)C(Cl)(Cl)Cl)cc1 (stereo not given),-2,.,.,.,.,-1
COc1ccc(OCC(=O)Nc2cc(-c3nn(C)c(=O)c4ccccc34)ccc2OC)cc1,16,8,2,-116,677*[fluorescence artefact?],6
Oc1cc(O)c2c(c1)O[C@H](c1ccc(O)c(O)c1)[C@@H](O)[C@@H]2c1c(O)cc(O)c2c1O[C@@H](c1ccc(O)c(O)c1)[C@H](O)C2,.,.,.,14,.,.
CC(C)Oc1nc(-c2ccccc2O)nc2ccccc12,7,9,9,-11,222*[fluorescence artefact?],24
COc1ccc(-c2noc(CCC(=O)N3CCN(c4cccc(C(F)(F)F)c4)CC3)n2)cc1,4,-11,51*,8,99,7
CCc1nnc2n1N=C(c1ccc(-c3cc(Cl)ccc3Cl)o1)CS2,12,59*,34,4,79,6
CC(C)/C(=N\[N+](C)(C)C)c1ccccc1,.,.,.,3,.,.
[O-][n+]1c(CN2CCCCC2)nc2cccc3c2c1-c1ccccc1-3,.,.,.,-10,.,.
O=C(Cn1ncn2c(cc3ccccc32)c1=O)NCCC1=CCCCC1,2,5,-1,10,120,12
O=C(C1CC=CCC1)N1CCN(C(=O)C2CC=CCC2)CC1 (stereo not given),0,-14,-27,2,104,-2
SMILES,FAK inh,ERa coact inh,ERb coact inh,Smad3 FoxH1 inh,ERa SRC1 pot,Rev-RRE block
CCC1(C)Cc2c(sc3c2c(=O)n(C)c2nnc(SCc4ccc5c(c4)OCO5)n32)CO1 (stereo not given),1,87*[fluorescence artefact?],69*[fluorescence artefact?],6,125,-3
CC(Oc1ccc(Cl)cc1Cl)c1nc(-c2ccc(NC(=O)c3cccnc3)cc2)no1 (stereo not given),2,-7,-9,-2,122,12
Cc1c2cc[n+](CCN3CCCCC3)cc2c(C)c2c1[nH]c1ccc(O)cc12,.,.,.,9,.,.
COc1ccccc1NC(=O)c1sc2nc(Cc3ccccc3)cc(C(F)(F)F)c2c1N,3,.,.,.,.,44*
COc1ccc(C(C)C)cc1S(=O)(=O)Nc1ccc(Cl)cn1,-3,-2,74*[fluorescence artefact?],5,134,4
O=C(NCC1CCCO1)c1ccc(S(=O)(=O)N2CCC(c3nc4ccc(Cl)cc4[nH]3)CC2)cc1 (stereo not given),-1,13,9,8,95,8
CCOC(=O)C1=C(O)/C(=C/c2ccc(-c3ccccc3C(=O)O)o2)SC1=Nc1ccc(OC)cc1,-3,.,.,.,.,89*[fluorescence artefact?]
COc1cc(NS(=O)(=O)c2ccc(N/C=C(\C#N)c3nc4cc(Cl)ccc4o3)cc2)nc(OC)n1,3,.,.,.,.,10
O=C(COC(=O)c1cn(-c2ccccc2)nc1-c1cccs1)NC1CC1,-1,7,10,3,202*,10
O=C(Cn1ncn2c(cc3ccccc32)c1=O)NCc1ccco1,4,57*[fluorescence artefact?],38,8,95,-2
CCOc1cc(N2CCOCC2)c(OCC)cc1NC1=NCCCCC1,-6,44,70*[fluorescence artefact?],-2,69,1
COc1ccc(-c2cc3nnc(-c4ccccc4)nc3s2)cc1,0,63*[fluorescence artefact?],66*[fluorescence artefact?],4,129,4
N#CCSc1nnc2sc3ccccc3n12,0,87*[fluorescence artefact?],9,-6,65,7
O=C(CSc1ccc(Cl)cc1)c1ccco1,9,80*[fluorescence artefact?],81*,-8,76,-8
Cc1ccc(-n2nnnc2SCC(=O)Nc2ccc3c(c2)OCCO3)cc1C,1,20,3,0,124,7
COc1ccc(OC)c(C2C3CN(C(C)C)CC=C3C(C#N)=C(N)C2(C#N)C#N)c1 (stereo not given),1,3,11,-3,135,82*
Cc1ccc(OCc2cc(C(=O)Nc3ccccc3)oc2C)cc1,2,1,-17,11,89,9
CCN1CCN(c2nc(C)c3c(n2)CCCC3=O)CC1,-5,-10,-23,9,100,7
Cc1ccc2nc3sc(C(=O)N4CCCc5ccccc54)c(N)c3cc2c1,2,.,.,.,.,49*
CCCCCCNC(=O)c1cc(-c2ccco2)nc2ccccc12,20*,85*[fluorescence artefact?],75*,6,70,3
COc1ccc(CNC(=O)c2nnn(Cc3ccc(OC)cc3)c2N)cc1,2,7,-14,4,208*,2
N[C@@H](Cc1c[nH]c2ccc([N+](=O)[O-])cc12)C(=O)O,.,.,.,2,.,.
